In ChEMBL document CHEMBL2062399, “Design, synthesis, and structure-activity relationships of a series of 2-Ar-8-methyl-5-alkylaminoquinolines as novel CRF₁ receptor antagonists” (Bioorg Med Chem Lett, 2012) one finds IC50 and inhibition in vivo data, which are given here for 16 compounds.

Assay [1] addresses T1, Corticotropin-releasing factor receptor 1 (Homo sapiens, UniProt P34998).
T1 sequence (P34998 whole entry): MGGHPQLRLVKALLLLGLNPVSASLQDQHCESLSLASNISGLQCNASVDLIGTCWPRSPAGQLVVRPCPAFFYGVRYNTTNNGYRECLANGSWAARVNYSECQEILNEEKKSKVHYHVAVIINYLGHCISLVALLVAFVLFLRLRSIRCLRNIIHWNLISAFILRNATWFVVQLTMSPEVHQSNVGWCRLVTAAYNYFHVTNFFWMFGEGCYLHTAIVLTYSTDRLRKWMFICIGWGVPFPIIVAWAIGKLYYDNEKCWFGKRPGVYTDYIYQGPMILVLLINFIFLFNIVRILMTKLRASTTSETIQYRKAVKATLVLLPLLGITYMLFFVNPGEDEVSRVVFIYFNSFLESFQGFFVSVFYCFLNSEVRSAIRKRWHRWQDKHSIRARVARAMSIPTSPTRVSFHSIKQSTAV
Put plainly: Displacement of [125I]-CRF from human CRF1 receptor expressed in HEK293 cells after 2 hrs. The class given is cell-based. In a few lines: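 Scintillation proximity assay with HEK293 membranes expressing human CRF1 (5 µg/well), WGA-coated SPA beads and 0.1 nM [125I] human/rat CRF. Buffer pH 7.0 with 10 mM MgCl2, 2 mM EGTA, 1.5% BSA and protease inhibitors. Nonspecific binding with 0.4 µM unlabeled sauvagine. Incubated over 2 h at room temperature, then centrifuged and counted. Specific binding taken as % of total, IC50 from concentration-response curve.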
In general terms: Displacement assays read how much labelled ligand stays bound in the presence of the test substance.

Assay [2] addresses T1, Corticotropin-releasing factor receptor 1. The experiment in a line: Antagonist activity at human CRF1 receptor expressed in HEK293 cells assessed as inhibition of CRF-stimulated intracellular cAMP accumulation after 30 mins by enzyme immunoassay. The assay is classed as functional, cell-based. The method, boiled down: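 HEK293 cells stably expressing human CRF1, seeded at 5×10^4 cells/well in DMEM with 0.1% FBS and 1 mM IBMX. After 30 min preincubation, compound added for 30 min at 37 °C, then 1 nM human/rat CRF for 30 min at 37 °C. Lysed cAMP measured by EIA, basal subtracted, expressed as % of total production. IC50 from concentration-response curve.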
On the technique in general: Cyclic AMP is a second messenger, typically raised through Gs and lowered through Gi signalling.

For assay [3], the system named is Rattus norvegicus. Put plainly: Inhibition of CRF-induced fecal pellet output in rat at 10 mg/kg, po administered 1 hr before CRF challenge by measuring decrease in fecal weight after 4 hrs. The assay is classed as functional. The following applies: Feces. In a few lines:
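Rats dosed orally at 10 mg/kg 1 h before intravenous CRF (10 µg/kg). Fecal weight measured 4 h after CRF injection and compared with the vehicle + CRF group. 6–7 rats/group, mean ± S.E.M., unpaired t test.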

SMILES strings stand for the structures.

The IC50 is the concentration that gives 50% inhibition. As a reminder, the inhibition in vivo is the drop in the measured response relative to a control, in per cent. Low values mean little suppression, high ones strong suppression. As to `COCc1cc(OC)c(-c2nc3c(C)ccc(N(CC4CC4)CC4CC4)c3cc2C)c(OC)c1`, the figures for the half-inhibitory concentration (IC50) in assay [1] and in assay [2] were 88 nM and 46 nM, respectively. Moreover, the inhibition in vivo at 10 mg/kg in assay [3] was determined as 53%.

In the case of `CCCN(CCC)c1cccc2nc(-c3c(OC)cc(COC)cc3OC)c(C)cc12`, the IC50 in assay [1] is 276 nM; in assay [2], 97 nM.

Take `CCCN(CCC)c1ccc(C)c2nc(-c3c(OC)cc(COC)cc3OC)c(C)cc12`: the IC50 in assay [1] amounted to 88 nM; in assay [2], 70 nM. The same compound gave an inhibition in vivo at 10 mg/kg in assay [3] of 64%.

In the case of `CCCN(CCC)c1ccc(C)c2nc(Oc3c(OC)cc(COC)cc3OC)c(C)cc12`, in assay [1], the IC50 was over 1000 nM.

On to `COCc1cc(OC)c(-c2nc3c(C)ccc(N(C)C)c3cc2C)c(OC)c1`, for which the IC50 in assay [1] was 212 nM; in assay [2] it was over 1000 nM.

Take `COCc1cc(OC)c(-c2nc3c(C)ccc(N(CC4CCOCC4)CC4CC4)c3cc2C)c(OC)c1`: the IC50 in assay [1] came to 286 nM.

With `CCN(CC)c1ccc(C)c2nc(-c3c(OC)cc(COC)cc3OC)c(C)cc12`, the half-inhibitory concentration (IC50) worked out at 79 nM in assay [1] and 24 nM in assay [2]. This compound showed an inhibition in vivo at 10 mg/kg in assay [3] of 63%.

The compound `COCc1cc(OC)c(-c2nc3c(C)ccc(N(CC4CC4)C4CCOCC4)c3cc2C)c(OC)c1` yielded an IC50 in assay [1] of 246 nM.

For the compound `COCCNc1ccc(C)c2nc(-c3c(OC)cc(COC)cc3OC)c(C)cc12`, in assay [1], the IC50 was over 1000 nM.

As to `CCN(CC)c1ccc(C)c2nc(-c3c(OC)cc(COC)cc3OC)c(Cl)cc12`, the IC50 in assay [1] is 81 nM; in assay [2] it was 45 nM.

`COCCN(C)c1ccc(C)c2nc(-c3c(OC)cc(COC)cc3OC)c(C)cc12`: the concentration for half-maximal inhibition (IC50) in assay [1] stood at 89 nM; in assay [2], 174 nM.

Turning to `CCN(CC)c1ccc(C)c2nc(-c3c(OC)cc(COC)cc3OC)ccc12`, the figures for the IC50 in assay [1] and in assay [2] were 184 nM and 381 nM, respectively.

`CCN(CCOC)c1ccc(C)c2nc(-c3c(OC)cc(COC)cc3OC)c(C)cc12`: the half-inhibitory concentration (IC50) in assay [1] was 109 nM; in assay [2], 23 nM.

As for `CCC(CC)Nc1ccc(C)c2nc(-c3c(OC)cc(COC)cc3OC)c(C)cc12`, in assay [1], the IC50 was over 1000 nM.

`CCCN(CCC)c1ccc(CC)c2nc(-c3c(OC)cc(COC)cc3OC)c(C)cc12`: the figures for the IC50 in assay [1] and in assay [2] were 115 nM and 375 nM, respectively.

In the case of `CCN(CC)c1ccc(C)c2nc(-c3c(OC)cc(COC)cc3OC)c(F)cc12`, the IC50 in assay [1] is 144 nM; in assay [2], 131 nM.
